Measurements: ChEMBL document CHEMBL4428038, “Overcoming chloroquine resistance in malaria: Design, synthesis and structure-activity relationships of novel chemoreversal agents” (Eur J Med Chem, 2016)
Calls of active or inactive are those of the source. No cut-off for these calls is given here.

Columns and labels:
Plasmodium falciparum [1] = experiment: Intrinsic antimalarial activity against chloroquine/artemisinin-resistant Plasmodium falciparum ARS272 harboring CRT K76T mutant assessed as reduction in parasite viability at 500 nM; assay type: functional, organism-based
Plasmodium falciparum [2] = experiment: Intrinsic antimalarial activity against chloroquine/artemisinin-resistant Plasmodium falciparum NHP4773 harboring CRT K76T mutant assessed as reduction in parasite viability at 500 nM; assay type: functional, organism-based
Plasmodium falciparum [3] = experiment: Intrinsic antimalarial activity against chloroquine/artemisinin-resistant Plasmodium falciparum ARS233 harboring CRT K76T mutant assessed as reduction in parasite viability at 500 nM; assay type: functional, organism-based
Plasmodium falciparum K1 = experiment: Inhibition of CRT CVIET haplotype mutant in Plasmodium falciparum K1 isolate MRA-159 infected in erythrocytes assessed as chloroquine-coumarin probe accumulation at 10 uM after 10 hrs by Hoechst 33342 staining based flow cytometry (reference value: 35.57 +/- 3.84%); assay type: cell-based; parameters: scale not given: the % may be the effect or the level left
In short: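 Infected erythrocyte cultures at 2.5% hematocrit and 7–12% parasitemia, synchronized to late-ring/early-trophozoite stage, were incubated with chloroquine-coumarin probe plus test agent for 10 h at 37 C. Cells were then washed, resuspended in PBS and read by flow cytometry (405 nm excitation, 450/50 filter). Hoechst-stained duplicate wells set parasitemia. Uptake = % infected erythrocytes fluorescent. Controls: PBS (negative), desipramine and parent compound (positive). ≥3 independent experiments; mean ± SEM.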

Plasmodium falciparum [4] = experiment: Intrinsic antimalarial activity against chloroquine-resistant Plasmodium falciparum NHP4559 harboring CRT K76T mutant assessed as reduction in parasite viability at 500 nM; assay type: functional, organism-based
Plasmodium falciparum [5] = experiment: Intrinsic antimalarial activity against chloroquine-resistant Plasmodium falciparum Dd2 isolate MRA-156 harboring CRT K76T mutant assessed as reduction in parasite viability at 500 nM; assay type: functional, organism-based
Plasmodium falciparum [6] = experiment: Intrinsic antimalarial activity against chloroquine-sensitive Plasmodium falciparum 3D7 isolate MRA-102 assessed as reduction in parasite viability at 500 nM; assay type: functional, organism-based
Plasmodium falciparum [7] = experiment: Intrinsic antimalarial activity against intermediate chloroquine-resistant Plasmodium falciparum 7G8 isolate MRA-154 harboring CRT SVMNT haplotype mutant assessed as reduction in parasite viability at 500 nM; assay type: functional, organism-based
Plasmodium falciparum [8] = experiment: Intrinsic antimalarial activity against chloroquine-resistant Plasmodium falciparum K1 isolate MRA-159 harboring CRT CVIET haplotype mutant assessed as reduction in parasite viability at 500 nM; assay type: functional, organism-based
Plasmodium falciparum [9] = experiment: Intrinsic antimalarial activity against chloroquine-sensitive Plasmodium falciparum HB3 isolate MRA-155 assessed as reduction in parasite viability at 500 nM; assay type: functional, organism-based

## Ic1ccccc1CNCC(c1ccccc1)c1ccccc1
Plasmodium falciparum [1]
  Activity: inactive
Plasmodium falciparum [2]
  Activity: inactive
Plasmodium falciparum [3]
  Activity: inactive
Plasmodium falciparum K1
  Activity: 50.9%
Plasmodium falciparum [4]
  Activity: inactive
Plasmodium falciparum [5]
  Activity: inactive
Plasmodium falciparum [6]
  Activity: inactive
Plasmodium falciparum [7]
  Activity: inactive
Plasmodium falciparum [8]
  Activity: inactive
Plasmodium falciparum [9]
  Activity: inactive

## O=C1Cc2ccccc2Sc2ccc(Cl)cc21
Plasmodium falciparum [1]
  Activity: inactive
Plasmodium falciparum [2]
  Activity: inactive
Plasmodium falciparum [3]
  Activity: inactive
Plasmodium falciparum K1
  Activity: 49.1%
Plasmodium falciparum [4]
  Activity: inactive
Plasmodium falciparum [5]
  Activity: inactive
Plasmodium falciparum [6]
  Activity: inactive
Plasmodium falciparum [7]
  Activity: inactive
Plasmodium falciparum [8]
  Activity: inactive
Plasmodium falciparum [9]
  Activity: inactive

## O=C1/C(=C/c2ccccc2)N2CCC1CC2
Plasmodium falciparum [1]
  Activity: inactive
Plasmodium falciparum [2]
  Activity: inactive
Plasmodium falciparum [3]
  Activity: inactive
Plasmodium falciparum K1
  Activity: 39%
Plasmodium falciparum [4]
  Activity: inactive
Plasmodium falciparum [5]
  Activity: inactive
Plasmodium falciparum [6]
  Activity: inactive
Plasmodium falciparum [7]
  Activity: inactive
Plasmodium falciparum [8]
  Activity: inactive
Plasmodium falciparum [9]
  Activity: inactive

## N#CC(CCN1CCN(c2ccc(F)cc2)CC1)(c1ccccc1)c1ccccc1
Plasmodium falciparum [1]
  Activity: inactive
Plasmodium falciparum [2]
  Activity: inactive
Plasmodium falciparum [3]
  Activity: inactive
Plasmodium falciparum K1
  Activity: 49%
Plasmodium falciparum [4]
  Activity: inactive
Plasmodium falciparum [5]
  Activity: inactive
Plasmodium falciparum [6]
  Activity: inactive
Plasmodium falciparum [7]
  Activity: inactive
Plasmodium falciparum [8]
  Activity: inactive
Plasmodium falciparum [9]
  Activity: inactive

## CC(C)(C)OC(=O)NC1CCN(CCC(C#N)(c2ccccc2)c2ccccc2)CC1
Plasmodium falciparum [1]
  Activity: inactive
Plasmodium falciparum [2]
  Activity: inactive
Plasmodium falciparum [3]
  Activity: inactive
Plasmodium falciparum K1
  Activity: 38.8%
Plasmodium falciparum [4]
  Activity: inactive
Plasmodium falciparum [5]
  Activity: inactive
Plasmodium falciparum [6]
  Activity: inactive
Plasmodium falciparum [7]
  Activity: inactive
Plasmodium falciparum [8]
  Activity: inactive
Plasmodium falciparum [9]
  Activity: inactive

## CC(C)(C)OC(=O)N1CCCC(NCc2ccccc2I)C1 (stereo unspecified)
Plasmodium falciparum [1]
  Activity: inactive
Plasmodium falciparum [2]
  Activity: inactive
Plasmodium falciparum [3]
  Activity: inactive
Plasmodium falciparum K1
  Activity: 40.5%
Plasmodium falciparum [4]
  Activity: inactive
Plasmodium falciparum [5]
  Activity: inactive
Plasmodium falciparum [6]
  Activity: inactive
Plasmodium falciparum [7]
  Activity: inactive
Plasmodium falciparum [8]
  Activity: inactive
Plasmodium falciparum [9]
  Activity: inactive

## NC(=O)C(CCN1CCN(c2ccc(F)cc2)CC1)(c1ccccc1)c1ccccc1
Plasmodium falciparum [1]
  Activity: inactive
Plasmodium falciparum [2]
  Activity: inactive
Plasmodium falciparum [3]
  Activity: inactive
Plasmodium falciparum K1
  Activity: 57.7%
Plasmodium falciparum [4]
  Activity: inactive
Plasmodium falciparum [5]
  Activity: inactive
Plasmodium falciparum [6]
  Activity: inactive
Plasmodium falciparum [7]
  Activity: inactive
Plasmodium falciparum [8]
  Activity: inactive
Plasmodium falciparum [9]
  Activity: inactive

## N#CC(CCN1CCC(N)CC1)(c1ccccc1)c1ccccc1
Plasmodium falciparum [1]
  Activity: inactive
Plasmodium falciparum [2]
  Activity: inactive
Plasmodium falciparum [3]
  Activity: inactive
Plasmodium falciparum K1
  Activity: 58%
Plasmodium falciparum [4]
  Activity: inactive
Plasmodium falciparum [5]
  Activity: inactive
Plasmodium falciparum [6]
  Activity: inactive
Plasmodium falciparum [7]
  Activity: inactive
Plasmodium falciparum [8]
  Activity: inactive
Plasmodium falciparum [9]
  Activity: inactive

## O=C1C2CCN(CC2)C1Cc1ccccc1 (stereo unspecified)
Plasmodium falciparum [1]
  Activity: inactive
Plasmodium falciparum [2]
  Activity: inactive
Plasmodium falciparum [3]
  Activity: inactive
Plasmodium falciparum K1
  Activity: 34.7%
Plasmodium falciparum [4]
  Activity: inactive
Plasmodium falciparum [5]
  Activity: inactive
Plasmodium falciparum [6]
  Activity: inactive
Plasmodium falciparum [7]
  Activity: inactive
Plasmodium falciparum [8]
  Activity: inactive
Plasmodium falciparum [9]
  Activity: inactive

## O=C1C2CCN(CC2)C1C(c1ccccc1)c1ccccc1 (stereo unspecified)
Plasmodium falciparum [1]
  Activity: inactive
Plasmodium falciparum [2]
  Activity: inactive
Plasmodium falciparum [3]
  Activity: inactive
Plasmodium falciparum K1
  Activity: 49%
Plasmodium falciparum [4]
  Activity: inactive
Plasmodium falciparum [5]
  Activity: inactive
Plasmodium falciparum [6]
  Activity: inactive
Plasmodium falciparum [7]
  Activity: inactive
Plasmodium falciparum [8]
  Activity: inactive
Plasmodium falciparum [9]
  Activity: inactive

## CNCCCN1c2ccccc2CCc2ccccc21
Plasmodium falciparum K1
  Activity: 78.8%
